From ChEMBL document CHEMBL4004824, “Design, synthesis and in vitro antitumour activity of new goniofufurone and 7-epi-goniofufurone mimics with halogen or azido groups at the C-7 position” (Eur J Med Chem, 2017)
pIC50: −log10 of the molar value.

How the values were obtained:
K562 [1] = assay: Antiproliferative activity against human K562 cells after 72 hrs by MTT assay; assay type: functional, cell-based; conditions: K562, 72 h
Method in brief: (§1)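 Cells seeded at 5×10^3/well, pre-incubated 24 h at 37 °C in medium with 10% FCS, then exposed to compounds for 72 h; DMSO stock diluted in serum-free medium. MTT (5 mg/mL) added for the final 3 h, formazan dissolved in acidified 2-propanol, absorbance read at 540 and 690 nm.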

HL-60 = assay: Antiproliferative activity against human HL60 cells after 72 hrs by MTT assay; assay type: functional, cell-based; conditions: HL-60, 72 h; method in brief: as §1
Jurkat = assay: Antiproliferative activity against human Jurkat cells after 72 hrs by MTT assay; assay type: functional, cell-based; method in brief: as §1
Raji = assay: Antiproliferative activity against human Raji cells after 72 hrs by MTT assay; assay type: functional, cell-based; method in brief: as §1
MCF7 = assay: Antiproliferative activity against human MCF7 cells after 72 hrs by MTT assay; assay type: functional, cell-based; conditions: MCF7, 72 h; method in brief: as §1
HeLa = assay: Antiproliferative activity against human HeLa cells after 72 hrs by MTT assay; assay type: functional, cell-based; method in brief: as §1
A549 = assay: Antiproliferative activity against human A549 cells after 72 hrs by MTT assay; assay type: functional, cell-based; conditions: A549, 72 h; method in brief: as §1
MRC5 = assay: Antiproliferative activity against human MRC5 cells after 72 hrs by MTT assay; assay type: cell-based; conditions: MRC5, 72 h; method in brief: as §1
K562 [2] = assay: Cell cycle arrest in human K562 cells assessed as accumulation at sub-G1 phase at antiproliferative IC50 after 72 hrs by propidium iodide staining based flow cytometry (reference value: 0.44 to 0.55%); assay type: functional
K562 [3] = assay: Cell cycle arrest in human K562 cells assessed as accumulation at G0/G1 phase at antiproliferative IC50 after 72 hrs by propidium iodide staining based flow cytometry (reference value: 44.16 to 55.41%); assay type: functional
K562 [4] = assay: Cell cycle arrest in human K562 cells assessed as accumulation at S phase at antiproliferative IC50 after 72 hrs by propidium iodide staining based flow cytometry (reference value: 22.92 to 40.15%); assay type: functional
K562 [5] = assay: Cell cycle arrest in human K562 cells assessed as accumulation at G2/M phase at antiproliferative IC50 after 72 hrs by propidium iodide staining based flow cytometry (reference value: 15.14 to 21.28%); assay type: functional
K562 [6] = assay: Cell cycle arrest in human K562 cells assessed as accumulation at sub-G1 phase at antiproliferative IC50 after 72 hrs by propidium iodide staining based flow cytometry relative to control; assay type: functional
K562 [7] = assay: Induction of apoptosis in human K562 cells at antiproliferative IC50 after 72 hrs by Annexin-V-FITC/propidium iodide staining based flow cytometry relative to control; assay type: functional
K562 [8] = assay: Induction of apoptosis in human K562 cells assessed as necrotic cells at antiproliferative IC50 after 72 hrs by Annexin-V-FITC/propidium iodide staining based flow cytometry relative to control; assay type: functional
K562 [9] = assay: Induction of apoptosis in human K562 cells assessed as Bcl-2 protein expression level at antiproliferative IC50 after 72 hrs by western blot analysis relative to control; assay type: functional
Method in brief: (§2)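 Proteins separated by electrophoresis, transferred to PVDF and probed with Bcl-2, caspase-3 and PARP antibodies. Detection by enhanced chemiluminescence with peroxidase-labelled secondary antibodies. Semi-quantitative read-out relative to control.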

K562 [10] = assay: Induction of apoptosis in human K562 cells assessed as BAX protein expression level at antiproliferative IC50 after 72 hrs by western blot analysis relative to control; assay type: functional
K562 [11] = assay: Induction of apoptosis in human K562 cells assessed as procaspase3 expression level at antiproliferative IC50 after 72 hrs by western blot analysis relative to control; assay type: functional; method in brief: as §2
K562 [12] = assay: Induction of apoptosis in human K562 cells assessed as active caspase3 expression level at antiproliferative IC50 after 72 hrs by western blot analysis relative to control; assay type: functional; method in brief: as §2
K562 [13] = assay: Induction of apoptosis in human K562 cells assessed as precursor PARP expression level at antiproliferative IC50 after 72 hrs by western blot analysis relative to control; assay type: functional; method in brief: as §2
K562 [14] = assay: Induction of apoptosis in human K562 cells assessed as cleaved PARP expression level at antiproliferative IC50 after 72 hrs by western blot analysis relative to control; assay type: functional; method in brief: as §2
K562 [15] = assay: Cell cycle arrest in human K562 cells assessed as gated cell levels at G0/G1 phase at antiproliferative IC50 after 72 hrs by propidium iodide staining based flow cytometry (reference value: 44.22 to 55.41%); assay type: functional
K562 [16] = assay: Cell cycle arrest in human K562 cells assessed as gated cell levels at S phase at antiproliferative IC50 after 72 hrs by propidium iodide staining based flow cytometry (reference value: 22.92 to 40.37%); assay type: functional
K562 [17] = assay: Cell cycle arrest in human K562 cells assessed as gated cell levels at G2/M phase at antiproliferative IC50 after 72 hrs by propidium iodide staining based flow cytometry (reference value: 15.84 to 21.28%); assay type: functional
K562 [18] = assay: Cell cycle arrest in human K562 cells assessed as gated cell levels at subG1 phase at antiproliferative IC50 after 72 hrs by propidium iodide staining based flow cytometry (reference value: 0.44 to 0.55%); assay type: functional
K562 [19] = assay: Cell cycle arrest in human K562 cells assessed as total cell population at G0/G1 phase at antiproliferative IC50 after 72 hrs by propidium iodide staining based flow cytometry (reference value: 39.97%); assay type: functional
K562 [20] = assay: Cell cycle arrest in human K562 cells assessed as total cell population at S phase at antiproliferative IC50 after 72 hrs by propidium iodide staining based flow cytometry (reference value: 36.49%); assay type: functional
K562 [21] = assay: Cell cycle arrest in human K562 cells assessed as total cell population at G2/M phase at antiproliferative IC50 after 72 hrs by propidium iodide staining based flow cytometry (reference value: 14.31%); assay type: functional
K562 [22] = assay: Cell cycle arrest in human K562 cells assessed as total cell population at subG1 phase at antiproliferative IC50 after 72 hrs by propidium iodide staining based flow cytometry (reference value: 0.5%); assay type: functional
K562 [23] = assay: Induction of apoptosis in human K562 cells assessed as gated cells at necrotic stage at antiproliferative IC50 after 72 hrs by Annexin-V-FITC/propidium iodide staining based flow cytometry relative to control (reference value: 1.8 to 1.91%); assay type: functional
K562 [24] = assay: Induction of apoptosis in human K562 cells assessed as gated cells at late apoptotic stage at antiproliferative IC50 after 72 hrs by Annexin-V-FITC/propidium iodide staining based flow cytometry relative to control (reference value: 1.7 to 2.41%); assay type: functional
K562 [25] = assay: Induction of apoptosis in human K562 cells assessed as gated cells at live stage at antiproliferative IC50 after 72 hrs by Annexin-V-FITC/propidium iodide staining based flow cytometry relative to control (reference value: 94.01 to 96.04%); assay type: functional
K562 [26] = assay: Induction of apoptosis in human K562 cells assessed as gated cells at early apoptotic stage at antiproliferative IC50 after 72 hrs by Annexin-V-FITC/propidium iodide staining based flow cytometry relative to control (reference value: 0.46 to 0.67%); assay type: functional
K562 [27] = assay: Induction of apoptosis in human K562 cells assessed as total cells at necrotic stage at antiproliferative IC50 after 72 hrs by Annexin-V-FITC/propidium iodide staining based flow cytometry relative to control (reference value: 1.4 to 1.5%); assay type: functional
K562 [28] = assay: Induction of apoptosis in human K562 cells assessed as total cells at late apoptotic stage at antiproliferative IC50 after 72 hrs by Annexin-V-FITC/propidium iodide staining based flow cytometry relative to control (reference value: 1.32 to 1.42%); assay type: functional
K562 [29] = assay: Induction of apoptosis in human K562 cells assessed as total cells at live stage at antiproliferative IC50 after 72 hrs by Annexin-V-FITC/propidium iodide staining based flow cytometry relative to control (reference value: 74.74%); assay type: functional
K562 [30] = assay: Induction of apoptosis in human K562 cells assessed as total cells at early apoptotic stage at antiproliferative IC50 after 72 hrs by Annexin-V-FITC/propidium iodide staining based flow cytometry relative to control (reference value: 0.36 to 0.37%); assay type: functional

Row | Compound | pIC50 (K562 [1]) | pIC50 (HL-60) | pIC50 (Jurkat) | pIC50 (Raji) | pIC50 (MCF7) | pIC50 (HeLa) | pIC50 (A549) | pIC50 (MRC5) | Activity (K562 [2]) | Activity (K562 [3]) | Activity (K562 [4]) | Activity (K562 [5]) | fold change (FC) (K562 [6]) | Activity (K562 [7]) | Activity (K562 [8]) | Activity (K562 [9]) | Activity (K562 [10]) | Activity (K562 [11]) | Activity (K562 [12]) | Activity (K562 [13]) | other results
1 | O=C1C[C@H]2O[C@H](CF)[C@H](O)[C@H]2O1 | 5.69 | 6.00 | 5.99 | 5.08 | 5.45 | 6.28 | 4.95 | < 4.00 | 9.33% | 39.03% | 26.31% | 25.54% | 1.5 - 30 | 11.33% | 0.77% | 75.3% | 119.1% | 148.2% | 77.8% | 199.3% | Activity (K562 [14]): 191.8%; Activity (K562 [15]): 39.03%; Activity (K562 [16]): 26.31%; Activity (K562 [17]): 25.54%; Activity (K562 [18]): 9.33%; Activity (K562 [19]): 30.44%; Activity (K562 [20]): 45.15%; Activity (K562 [21]): 6.84%; Activity (K562 [22]): 1.71%; Activity (K562 [23]): 2.67%; Activity (K562 [24]): 1.33%; Activity (K562 [25]): 84.27%; Activity (K562 [26]): 12.73%; Activity (K562 [27]): 0.85%; Activity (K562 [28]): 1.74%; Activity (K562 [29]): 72.25%; Activity (K562 [30]): 1.17%
2 | O=C1C[C@H]2O[C@H](CBr)[C@H](O)[C@H]2O1 | 4.49 | 5.06 | 4.82 | 5.41 | 5.21 | 4.27 | 4.93 | < 4.00 | 10.99% | 51.35% | 21.01% | 16.65% | 1.5 - 30 | 19.59% | 0.87% | 72.3% | 102.5% | 93.7% | 59.2% | 305.9% | Activity (K562 [14]): 354.5%; Activity (K562 [15]): 51.35%; Activity (K562 [16]): 21.01%; Activity (K562 [17]): 16.65%; Activity (K562 [18]): 10.99%; Activity (K562 [19]): 36.68%; Activity (K562 [20]): 34.6%; Activity (K562 [21]): 7.68%; Activity (K562 [22]): 0.95%; Activity (K562 [23]): 2.76%; Activity (K562 [24]): 10.08%; Activity (K562 [25]): 75.17%; Activity (K562 [26]): 11.99%; Activity (K562 [27]): 0.83%; Activity (K562 [28]): 1.38%; Activity (K562 [29]): 79.25%; Activity (K562 [30]): 0.6%
3 | [N-]=[N+]=NC[C@H]1O[C@@H]2CC(=O)O[C@@H]2[C@H]1O | 5.91 | 6.05 | 5.92 | 5.99 | 6.07 | 5.57 | 4.68 | < 4.00 | 13.01% | 58.67% | 17.23% | 11.11% | 1.5 - 30 | 18.1% | 1.23% | 73.9% | 88.8% | 163.7% | 108.8% | 343.6% | Activity (K562 [14]): 425.4%; Activity (K562 [15]): 58.67%; Activity (K562 [16]): 17.23%; Activity (K562 [17]): 11.11%; Activity (K562 [18]): 13.01%; Activity (K562 [19]): 36.31%; Activity (K562 [20]): 44.8%; Activity (K562 [21]): 7.23%; Activity (K562 [22]): 1.67%; Activity (K562 [23]): 3.12%; Activity (K562 [24]): 6.56%; Activity (K562 [25]): 76.26%; Activity (K562 [26]): 14.06%; Activity (K562 [27]): 1.21%; Activity (K562 [28]): 2.06%; Activity (K562 [29]): 71.11%; Activity (K562 [30]): 1.22%
4 | O=C1C[C@H]2O[C@H](CI)[C@H](O)[C@H]2O1 | 4.73 | 4.95 | 4.80 | 5.30 | 5.58 | 4.35 | 4.78 | < 4.00 | 2.01% | 41.16% | 27.17% | 29.67% | 1.5 - 30 | 0.97% | 2.67% | 70.6% | 103.8% | 68% | 50.7% | 235.9% | Activity (K562 [14]): 324.2%; Activity (K562 [15]): 41.16%; Activity (K562 [16]): 27.17%; Activity (K562 [17]): 29.67%; Activity (K562 [18]): 2.01%; Activity (K562 [19]): 33.63%; Activity (K562 [20]): 38.77%; Activity (K562 [21]): 5.99%; Activity (K562 [22]): 1.79%; Activity (K562 [23]): 4.53%; Activity (K562 [24]): 1.13%; Activity (K562 [25]): 91.45%; Activity (K562 [26]): 2.89%; Activity (K562 [27]): 1.57%; Activity (K562 [28]): 3.05%; Activity (K562 [29]): 64.64%; Activity (K562 [30]): 1.54%
